pIC50: −log10 of the molar value.
Columns and labels:
HCT-116 = test: Antiproliferative activity against human HCT-116 cells harboring wild type p53 overexpressing MDM2 assessed as inhibition of cell growth incubated for 48 hrs by MTS assay; format: functional, cell-based; settings: HCT-116, 48 h
In short: (§1)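 MTS viability: cells seeded 1×10^4/well (HCT116), 3×10^3/well (SJSA-1, LNCaP), 5×10^3/well (MCF-7), treated ~24 h after plating with DMSO-stock compounds serially diluted in medium (final DMSO ≤0.1%). Ten or more concentrations over 1–100 µM, duplicates, ≥3 independent runs. Exposure 48 h (HCT116), 72 h (MCF-7), 96 h (SJSA-1, LNCaP). MTS 0.5 mg/mL added for 15–30 min, A490. IC50 from four-parameter variable-slope fit.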

MCF7 = test: Antiproliferative activity against human MCF7 cells harboring wild type p53 overexpressing MDM2/4 assessed as inhibition of cell growth incubated for 72 hrs by MTS assay; format: functional, cell-based; settings: MCF7, 72 h; in short: as §1
LNCaP = test: Antiproliferative activity against human LNCaP cells harboring wild type p53 overexpressing MDM2/4 assessed as inhibition of cell growth incubated for 96 hrs by MTS assay; format: functional, cell-based; in short: as §1
SJSA-1 = test: Antiproliferative activity against human SJSA-1 cells harboring wild type p53 overexpressing MDM2/4 assessed as inhibition of cell growth incubated for 96 hrs by MTS assay; format: functional, cell-based; settings: SJSA-1, 96 h; in short: as §1
[1] = target: Tumour suppressor protein p53/Mdm4 (Homo sapiens, UniProt O15151+P04637); test: Inhibition of MDM4/p53 interaction in human SH-SY5Y cells preincubated for 10 mins under shaking condition and measured after 1.5 hrs by immuno-enzymatic assay; format: cell-based
Sequence of Tumour suppressor protein p53/Mdm4 (P04637 whole entry): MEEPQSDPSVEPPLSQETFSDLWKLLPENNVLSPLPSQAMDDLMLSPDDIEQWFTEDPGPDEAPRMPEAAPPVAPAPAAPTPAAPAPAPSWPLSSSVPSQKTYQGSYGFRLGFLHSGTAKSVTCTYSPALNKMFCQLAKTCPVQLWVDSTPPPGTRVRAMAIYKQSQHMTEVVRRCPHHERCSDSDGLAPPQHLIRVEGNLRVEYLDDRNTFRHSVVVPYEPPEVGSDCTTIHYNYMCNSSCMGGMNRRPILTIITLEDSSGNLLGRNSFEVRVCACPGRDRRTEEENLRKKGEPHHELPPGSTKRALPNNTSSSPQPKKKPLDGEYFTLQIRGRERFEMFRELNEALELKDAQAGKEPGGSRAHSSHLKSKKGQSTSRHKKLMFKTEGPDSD
Sequence of Tumour suppressor protein p53/Mdm4 (O15151 whole entry): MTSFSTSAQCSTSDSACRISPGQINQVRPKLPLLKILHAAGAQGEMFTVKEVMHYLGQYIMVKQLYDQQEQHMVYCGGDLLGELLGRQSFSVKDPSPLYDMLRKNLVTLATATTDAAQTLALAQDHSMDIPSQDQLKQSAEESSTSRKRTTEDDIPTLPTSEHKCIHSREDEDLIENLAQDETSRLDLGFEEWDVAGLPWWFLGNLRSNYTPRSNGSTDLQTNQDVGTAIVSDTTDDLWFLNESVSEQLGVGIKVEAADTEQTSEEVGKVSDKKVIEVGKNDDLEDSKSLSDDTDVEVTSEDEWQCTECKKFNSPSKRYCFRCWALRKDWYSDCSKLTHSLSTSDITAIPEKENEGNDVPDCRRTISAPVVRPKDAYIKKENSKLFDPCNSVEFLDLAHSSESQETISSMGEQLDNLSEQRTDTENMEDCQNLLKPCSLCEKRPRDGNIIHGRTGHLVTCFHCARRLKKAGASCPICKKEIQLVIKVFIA

[2] = target: Tumour suppressor p53/oncoprotein Mdm2 (Homo sapiens, UniProt P04637+Q00987); test: Inhibition of MDM2/p53 interaction in human U-87 MG cells preincubated for 10 mins under shaking condition and measured after 1.5 hrs by immuno-enzymatic assay; format: cell-based
Sequence of Tumour suppressor p53/oncoprotein Mdm2 (P04637 whole entry): as the sequence (P04637 whole entry) above
Sequence of Tumour suppressor p53/oncoprotein Mdm2 (Q00987 whole entry): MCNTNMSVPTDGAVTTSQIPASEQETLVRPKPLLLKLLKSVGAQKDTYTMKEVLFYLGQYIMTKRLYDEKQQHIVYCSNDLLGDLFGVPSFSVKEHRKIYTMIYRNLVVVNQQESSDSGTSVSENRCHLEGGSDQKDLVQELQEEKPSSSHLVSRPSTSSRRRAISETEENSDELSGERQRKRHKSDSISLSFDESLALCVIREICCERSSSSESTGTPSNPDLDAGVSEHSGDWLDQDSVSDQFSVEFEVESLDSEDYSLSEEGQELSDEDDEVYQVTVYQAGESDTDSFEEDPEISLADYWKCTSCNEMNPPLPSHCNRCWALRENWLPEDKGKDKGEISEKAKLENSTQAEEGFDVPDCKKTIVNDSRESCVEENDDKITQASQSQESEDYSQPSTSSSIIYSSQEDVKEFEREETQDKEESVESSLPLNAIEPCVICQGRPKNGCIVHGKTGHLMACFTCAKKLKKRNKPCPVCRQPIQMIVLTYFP

Row | Compound | pIC50 (HCT-116) | also measured
1 | CCOC(=O)C1=NN(c2ccc(Cl)cc2)C2(C(=O)Nc3cc(Cl)ccc32)C1c1cccc(O)c1 (stereo unspecified) | 4.47 | –
2 | CCOC(=O)C1=NN(C(C)(C)C)C2(C(=O)Nc3cc(Cl)c(F)cc32)C1c1cccc(Cl)c1F (stereo unspecified) | 4.45 | –
3 | CCOC(=O)C1=NN(C(C)(C)C)C2(C(=O)Nc3cc(Cl)ccc32)C1c1cccc(F)c1 (stereo unspecified) | 4.35 | –
4 | CC(C)(C)N1N=C(C(=O)NCCO)C(c2cccc(Cl)c2F)C12C(=O)Nc1cc(Cl)ccc12 (stereo unspecified) | < 4.30 | –
5 | CCOC(=O)C1=NN(C2CCCCC2)C2(C(=O)Nc3cc(Cl)ccc32)C1c1ccc(F)cc1 (stereo unspecified) | 4.50 | pIC50 (MCF7): 4.69
6 | CCOC(=O)C1=NN(C(C)(C)C)C2(C(=O)Nc3cc(Cl)c(F)cc32)C1c1cccc(F)c1 (stereo unspecified) | 4.38 | –
7 | CCOC(=O)C1=NN(C2CCCCC2)C2(C(=O)Nc3cc(Cl)ccc32)C1c1cccc(F)c1 (stereo unspecified) | 4.56 | pIC50 (LNCaP): 4.88
8 | O=C(Nc1cccc(-n2cccn2)c1)C1=NN(c2ccc(Cl)cc2)C2(C(=O)Nc3cc(Cl)ccc32)C1c1cccc(O)c1 (stereo unspecified) | 4.68 | pIC50 (SJSA-1): 4.76; pIC50 (LNCaP): 4.94; pIC50 (MCF7): 4.91
9 | CCOC(=O)C1=NN(C2CCCCC2)C2(C(=O)Nc3cc(Cl)ccc32)C1c1cccc(Cl)c1F (stereo unspecified) | 4.63 | pIC50 (SJSA-1): 4.90
10 | O=C(Nc1ccc(O)cc1)C1=NN(c2ccc(Cl)cc2)C2(C(=O)Nc3cc(Cl)ccc32)C1c1cccc(O)c1 (stereo unspecified) | 4.57 | pIC50 (MCF7): 4.84
11 | CC(C)(C)N1N=C(C(=O)NCCc2ccc(O)cc2)C(c2cccc(Cl)c2F)C12C(=O)Nc1cc(Cl)ccc12 (stereo unspecified) | 4.52 | –
12 | CCOC(=O)C1=NN(C2CCCCC2)C2(C(=O)Nc3cc(Cl)ccc32)C1c1ccc(Cl)cc1 (stereo unspecified) | 4.41 | –
13 | O=C1Nc2ccc(Br)cc2C12C(c1ccccc1)C(c1ccccc1)=NN2c1ccccc1 (stereo unspecified) | – | pIC50 [1]: 6.53; pIC50 [2]: 6.84
